PG9 Ab binder: binders of HIV-1 gp120 antibody PG9, primary screen, biochemical, TR-FRET; inhibition, % at 6.7 µM; HIV-1 gp120 / PG9 antibody interaction; TR-FRET gp120-PG9 antibody binding; hit rate 0.43% among 360,000; AID 624416, 2012; in the data active = inhibition above about 8.5%
NR2E3 ag-1: inhibitors of NR2E3-RetCOR corepressor binding, primary screen, NR2E3 agonist project, biochemical, TR-FRET, GST-NR2E3, biotin-RetCOR; 1536-well; inhibition of corepressor binding, % at 4.78 µM; hit rate 0.12% among 320,000;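 active = percent inhibition above the cutoff of mean plus 3 SD of all tested compounds, set per screening campaign, cut at about 20% in these data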;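 note: 0% = DMSO wells and 100% = biotin wells as full block of FRET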
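Material: NR2E3–RetCOR corepressor complex / Incubation: Compound–protein incubation for 5 h at 4 °C / Dosing: compound at 4.8 µM, single dose / Detection: time-resolved FRET / Benchmarks: high control biotin, low control 0.6% DMSO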
Rev-erbA mod: modulators of Rev-erb alpha DNA binding, primary screen, biochemical, FITC-DNA, fluorescence polarization, uHTS; Rev-erbα–FITC-DNA binding, 90 min; activity, % at 10 µM; hit rate 0.79% among 370,000; AID 1259318, 2017;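 active = activity above about 14%, limit read from the data; passing the limit was not always enough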;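 note: 0% = DMSO wells with 35 nM protein and 100% = DMSO wells with 750 nM protein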
Target sequence (P20393 whole entry, looked up): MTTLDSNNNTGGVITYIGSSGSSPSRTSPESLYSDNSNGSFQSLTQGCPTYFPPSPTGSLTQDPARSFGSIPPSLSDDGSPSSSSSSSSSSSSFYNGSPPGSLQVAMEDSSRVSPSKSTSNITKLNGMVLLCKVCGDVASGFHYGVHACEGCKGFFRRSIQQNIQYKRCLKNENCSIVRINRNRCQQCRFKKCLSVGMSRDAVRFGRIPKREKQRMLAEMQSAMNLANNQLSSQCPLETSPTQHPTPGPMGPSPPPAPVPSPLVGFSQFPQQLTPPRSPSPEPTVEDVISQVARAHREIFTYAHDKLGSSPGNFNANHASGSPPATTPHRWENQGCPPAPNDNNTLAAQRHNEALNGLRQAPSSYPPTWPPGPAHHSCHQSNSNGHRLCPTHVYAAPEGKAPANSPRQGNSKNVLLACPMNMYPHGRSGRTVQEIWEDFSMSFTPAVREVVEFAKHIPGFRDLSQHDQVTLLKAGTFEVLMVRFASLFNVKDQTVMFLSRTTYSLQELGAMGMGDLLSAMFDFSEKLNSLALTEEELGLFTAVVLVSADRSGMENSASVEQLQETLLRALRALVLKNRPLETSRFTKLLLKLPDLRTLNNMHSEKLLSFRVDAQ
NR2E3 ag-2: NR2E3 agonists in two-hybrid cells, primary screen, cell-based, luminescence, CHO-S, Gal4-NCOR/VP16-NR2E3; Photoreceptor-specific nuclear receptor (Homo sapiens), Q9Y5X4; luciferase; inhibition of corepressor binding, % at 3.98 µM; hit rate 0.35% among 360,000;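 active = inhibition above the mean of all tested compounds plus 3 SD, cut at about 70% in these data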;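 note: 0% = DMSO with NR2E3 transfected cells and 100% = cells lacking NR2E3 construct; higher means lower luciferase signal from less NR2E3 corepressor binding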
NR2E3 agonist cf: NR2E3 agonists, confirmation, biochemical, TR-FRET; activation (reported as inhibition), % at 3.98 µM; AID 2379, 2010; cell-free NR2E3 corepressor release, 5 h; shares compounds with NR2E3 ag-1; hit rate 39% among 360; in the data active = activation above about 20%
PPARg-NCOR2 ag: agonists of PPARg-NCOR2 corepressor interaction, counter-screen for NR2E3 agonist project, biochemical, TR-FRET. shares compounds with NR2E3 ag-1. TR-FRET PPARg-NCOR2 coregulator interaction. inhibition, % at 3.98 µM. hit rate 45% among 360. AID 504787, 2011; in the data active = inhibition above about 20%;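 note: 0% = DMSO vehicle and 100% = wells without protein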
PG9 binder conf: binders of anti-gp120 antibody PG9, confirmation, biochemical, TR-FRET; shares compounds with PG9 Ab binder; TR-FRET PG9 antibody binding; inhibition, % at 6.7 µM; hit rate 90% among 1,500; AID 651571, 2012; in the data active = inhibition above about 9%
PGV04 Ab binding: binders of control antibody PGV04, counter-screen for PG9 antibody binder project, biochemical, TR-FRET, distinct HIV envelope site; shares compounds with PG9 Ab binder; TR-FRET PGV04 antibody-gp120 binding; inhibition, % at 6.7 µM; hit rate 95% among 1,500; AID 651604, 2012; in the data active = inhibition above about 9.5%
PG9 bind DR: small-molecule binders of antibody PG9, dose response, biochemical, TR-FRET, HIV-1 gp120 antibody. 95 tested, under 10 active. AID 651848, 2012. TR-FRET PG9 antibody-gp120 binding inhibition. shares compounds with PG9 Ab binder. IC50, µM; in the data active = IC50 below about 10 µM
PGV04 DR counter: binders of control antibody PGV04, dose response, counter-screen for PG9 antibody binder project, biochemical, TR-FRET, distinct HIV envelope site. hit rate 20% among 95. shares compounds with PG9 Ab binder. IC50, µM. TR-FRET binding to control antibody PGV04. AID 651937, 2012
PG126 DR counter: binders of control antibody PG126, dose response, counter-screen for PG9 antibody binder project, biochemical, TR-FRET, distinct HIV envelope site; IC50, µM; shares compounds with PG9 Ab binder; TR-FRET binding to antibody PG126, counterscreen; hit rate 20% among 95
NR1D1 mod conf: modulators of Rev-erb alpha DNA binding, confirmation, biochemical, FITC-DNA, fluorescence polarization, single point; 90 min; shares compounds with Rev-erbA mod; activation, % at 25 µM; hit rate 61% among 3,000;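 active = activation at or above a set limit, or at least 3 SD above the negative control mean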;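 note: 0% = 35 nM protein with DMSO and 100% = 750 nM protein high control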
RORg counter: modulation of RORgamma DNA binding, dose response, counter-screen for Rev-erb alpha modulator project, biochemical, fluorescence polarization, FITC-DNA. shares compounds with Rev-erbA mod. purified RORgamma protein-FITC-DNA binding. IC50, µM. hit rate 8% among 910. AID 1259320, 2017;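 active = Compounds whose fitted half-maximal concentration for disrupting protein-DNA binding is below 10 micromolar; the record names Rev-erb in its text, so the target is in doubt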
* marks the source's active call; other numbers are inactive results. Only some compounds are listed: those with a hit (about 1.5% of all), similar ones and a draw of the others. Cut-off read from the data, not from the text of the source, unless noted: active = IC50 below about 9 µM; inactive = the rest.

Screening COCCCN=C1NN=C(c2cc(C)n(-c3ccccc3F)c2C)CS1 returned PG9 Ab binder 0, NR2E3 ag-1 -2, Rev-erbA mod 3 and NR2E3 ag-2 -41.
C#CCN1CC(N(C)CCOC(=O)c2cccs2)CS1(=O)=O (stereo not given) was read as Rev-erbA mod 3.
Screening CC(=O)c1ccc(N2CCN(C(=S)Nc3ccccc3F)CC2)cc1 returned PG9 Ab binder -2, NR2E3 ag-1 0, Rev-erbA mod 4 and NR2E3 ag-2 -9.
For Cc1ccc(C(=O)C2=C(O)C(=O)N(c3ncccn3)C2c2ccc(Cl)cc2)o1 (stereo not given) the results were PG9 Ab binder 19*, NR2E3 ag-1 26*, Rev-erbA mod -6, NR2E3 ag-2 5, NR2E3 agonist cf 19, PPARg-NCOR2 ag 15, PG9 binder conf 31* and PGV04 Ab binding 39*.
Cc1c(NC(=O)c2ncn[nH]2)cccc1-c1nc2ccccc2s1 was read as PG9 Ab binder 27*, NR2E3 ag-1 20*, Rev-erbA mod 10, NR2E3 ag-2 -13, NR2E3 agonist cf 5, PPARg-NCOR2 ag 18, PG9 binder conf 33* and PGV04 Ab binding 51*.
For Cn1cc(C2(c3c[nH]c4ccccc34)CCN(C(=O)OC(C)(C)C)CC2)c2ccccc21 the results were Rev-erbA mod 15.
For O=C(O)CSc1nc2ccccc2nc1Cc1ccccc1F the results were PG9 Ab binder 10*, NR2E3 ag-1 54*, Rev-erbA mod 22*, NR2E3 ag-2 -48, NR2E3 agonist cf 34*, PPARg-NCOR2 ag 36*, PG9 binder conf 16*, PGV04 Ab binding 27* and NR1D1 mod conf 12.
For C=CCn1c(SCC(=O)NC(=O)NCc2ccco2)nc2sc(C)c(C)c2c1=O the results were PG9 Ab binder 23*, NR2E3 ag-1 22*, Rev-erbA mod 51*, NR2E3 ag-2 -7, NR2E3 agonist cf -2, PPARg-NCOR2 ag 8, PG9 binder conf 28*, PGV04 Ab binding 41* and NR1D1 mod conf 41*.
For CCOc1ncccc1C(=O)Nc1ccc(C(=O)Nc2ccc(OC)cc2)cc1 the results were PG9 Ab binder 4, NR2E3 ag-1 44*, Rev-erbA mod 21*, NR2E3 ag-2 -21, NR2E3 agonist cf 34*, PPARg-NCOR2 ag 33* and NR1D1 mod conf 14.
CCCCCCSc1cc(-c2nc3cc(C)ccn3c2NC2CCCCC2)ccc1OC was read as PG9 Ab binder 1, NR2E3 ag-1 0, Rev-erbA mod 1 and NR2E3 ag-2 -12.
`CCOc1ccccc1NC(=O)CCSc1nc2n[nH]c(C)c2c(=N)n1-c1ccccc1Cl` gave PG9 Ab binder 41*, NR2E3 ag-1 26*, Rev-erbA mod 35*, NR2E3 ag-2 -30, NR2E3 agonist cf 32*, PPARg-NCOR2 ag 34* and NR1D1 mod conf 16.
For C=CCOc1cccc(C2C(C(=O)c3cc4ccccc4o3)=C(O)C(=O)N2c2cc(C)on2)c1 (stereo not given) the results were PG9 Ab binder 17*, NR2E3 ag-1 24*, Rev-erbA mod -3, NR2E3 ag-2 -5, NR2E3 agonist cf 31*, PPARg-NCOR2 ag 33*, PG9 binder conf 22* and PGV04 Ab binding 35*.
For COc1cc(F)ccc1Oc1cccc2c1S(=O)(=O)N([C@H](C)c1ccccc1)C[C@@H](COCc1ccccc1)O2 the results were PG9 Ab binder 1 and Rev-erbA mod 1.
Screening CCc1cc2cc(C(=O)Nc3ccc(F)cc3)sc2s1 returned PG9 Ab binder 46*, NR2E3 ag-1 30*, Rev-erbA mod 78*, NR2E3 ag-2 -6, NR2E3 agonist cf 4, PPARg-NCOR2 ag -13, PG9 binder conf 53*, PGV04 Ab binding 60*, NR1D1 mod conf 63* and RORg counter >40.
For O=[N+]([O-])c1ccc2nc(C3CCCCC3)[nH]c2c1 the results were PG9 Ab binder -2, NR2E3 ag-1 1, Rev-erbA mod -3 and NR2E3 ag-2 -46.
COc1ccc(C(=O)Nc2nnc(Cc3ccccc3)s2)c(OC)c1 was read as PG9 Ab binder 68*, NR2E3 ag-1 47*, Rev-erbA mod 71*, NR2E3 ag-2 -37, NR2E3 agonist cf -9, PPARg-NCOR2 ag 12, PG9 binder conf 39*, PGV04 Ab binding 32*, PG9 bind DR inactive, PGV04 DR counter inactive, PG126 DR counter inactive, NR1D1 mod conf 53* and RORg counter >40.
Screening N#Cc1nnn2c1nc(N)c1c(F)cccc12 returned PG9 Ab binder 3, NR2E3 ag-1 0, Rev-erbA mod 4 and NR2E3 ag-2 13.

Bioassay records as filed in PubChem.
